Seven molecules from ChEMBL document CHEMBL5137109, “Tunable Cysteine-Targeting Electrophilic Heteroaromatic Warheads Induce Ferroptosis” (J Med Chem, 2022) can be followed below.

Data set [1] concerns HCT-116. Briefly: Cytotoxicity against human HCT-116 cells assessed as reduction in cell viability incubated for 3 days by methylene blue staining based analysis. Type of data set: functional. The note with it: HCT-116, 72 h.
Data set [2] concerns NCI-H522. Briefly: Cytotoxicity against human NCI-H522 cells assessed as reduction in cell viability incubated for 3 days by methylene blue staining based analysis. Type of data set: functional. The conditions noted are these: NCI-H522, 72 h.
In data set [3] the target is T1, Phospholipid hydroperoxide glutathione peroxidase GPX4 (Homo sapiens) (UniProt P36969).
T1 sequence (whole entry): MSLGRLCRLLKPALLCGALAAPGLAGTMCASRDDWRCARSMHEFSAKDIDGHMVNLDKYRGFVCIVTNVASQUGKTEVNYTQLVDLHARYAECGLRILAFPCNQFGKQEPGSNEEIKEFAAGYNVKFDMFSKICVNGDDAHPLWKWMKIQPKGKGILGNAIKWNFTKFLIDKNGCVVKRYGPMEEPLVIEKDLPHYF
Briefly: Binding affinity to GPX4 in human NCI-H522 cells assessed as increase in aggregation temperature at 0.5 uM incubated for 1 hr by CETSA analysis. Format: cell-based. Summed up:
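Cells ~80% confluent treated 1 h (vehicle DMSO 0.1% v/v), trypsinized, washed, resuspended in PBS and aliquots heated at temperatures between 43–67 °C for 3 min. Cells then pelleted and lysed in NP-40/Tris buffer. Soluble fraction analysed by SDS-PAGE and western blot, and aggregation temperature compared with DMSO. Mean ± SD, n = 3, t-test.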

Data set [4] has as its system NCI-H522. Briefly: Induction of lipid peroxidation in human NCI-H522 cells assessed as increase in C11-BODIPY oxidation at 0.5 uM incubated for 3 hrs by flow cytometry. Type of data set: functional, cell-based. Summed up: (§1)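 NCI-H522 cells (~70% density) plated in dishes overnight, then treated with compound or DMSO plus C11-BODIPY 581/591 (1 μM) added at treatment. After 3 h or 6 h, cells washed, trypsinized, resuspended in PBS with 2% FBS and analysed by flow cytometry (preferably 20×10³ cells). Oxidation compared with DMSO treatment.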
(In flow cytometry, cells or beads pass a laser one at a time.)

The subject of data set [5] is NCI-H522. Briefly: Cytotoxicity against human NCI-H522 cells assessed as reduction in cell viability incubated for 3 days in presence of ferroptosis inhibitor, liproxstatin-1 by methylene blue staining based analysis. Type of data set: functional. The conditions noted are these: NCI-H522, 72 h. Summed up:
(§2)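 NCI-H522 cells seeded at 25×10³/well (n=3), adhered overnight, then exposed to compound with or without liproxstatin-1 (0.25 μM). After 3 days, methylene blue staining with HCl elution and A668. Results given as % relative to DMSO control, mean ± SD, n=3, one-way ANOVA. Fold change is IC50 (with liproxstatin-1)/IC50 (alone).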

Data set [6] can be described thus: Ratio of IC50 for cytotoxicity against human NCI-H522 cells in presence of ferroptosis inhibitor, liproxstatin-1 to IC50 for cytotoxicity against human NCI-H522 cells. Format: functional. An outline of the steps: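 NCI-H522 cells, 25*10³/well (n=3), plated overnight, treated with compound with or without Liproxstatin-1 (0.25 μM). After 3 days, methylene blue in 50% ethanol fix/stain 30 min RT, dye dissolved in 0.1N HCl, A668. Fold change = IC₅₀ with Liproxstatin-1 / IC₅₀ without.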

Data set [7] deals with HT-1080. Briefly: Cytotoxicity against human HT-1080 cells assessed as reduction in cell viability incubated for 3 days by methylene blue staining based analysis. The note with it: HT-1080, 72 h. Format: functional.
The subject of data set [8] is MDA-MB-468. The experiment in a line: Cytotoxicity against human MDA-MB-468 cells assessed as reduction in cell viability incubated for 3 days by methylene blue staining based analysis. The conditions noted are these: MDA-MB-468, 72 h. Type of data set: functional.
Data set [9] relates to MDA-MB-231. The experiment in a line: Cytotoxicity against human MDA-MB-231 cells assessed as reduction in cell viability incubated for 3 days by methylene blue staining based analysis. Type of data set: functional. The note with it: MDA-MB-231, 72 h.
Data set [10] deals with HeLa. Briefly: Cytotoxicity against human HeLa cells assessed as reduction in cell viability incubated for 3 days by methylene blue staining based analysis. Format: functional. The conditions noted are these: 72 h.
Data set [11] concerns U2OS. Briefly: Cytotoxicity against human U2OS cells assessed as reduction in cell viability incubated for 3 days by methylene blue staining based analysis. Type of data set: functional. The conditions noted are these: 72 h.
A short description of data set [12]: Cytotoxicity against human WI-38 cells assessed as reduction in cell viability incubated for 3 days by methylene blue staining based analysis. Format: toxicity.
A short description of data set [13]: Cytotoxicity against mouse MEF cells assessed as reduction in cell viability incubated for 3 days by methylene blue staining based analysis. Format: toxicity.
In data set [14] the target is T2, Thioredoxin reductase 1, cytoplasmic (Homo sapiens) (UniProt Q16881).
T2 sequence (whole entry): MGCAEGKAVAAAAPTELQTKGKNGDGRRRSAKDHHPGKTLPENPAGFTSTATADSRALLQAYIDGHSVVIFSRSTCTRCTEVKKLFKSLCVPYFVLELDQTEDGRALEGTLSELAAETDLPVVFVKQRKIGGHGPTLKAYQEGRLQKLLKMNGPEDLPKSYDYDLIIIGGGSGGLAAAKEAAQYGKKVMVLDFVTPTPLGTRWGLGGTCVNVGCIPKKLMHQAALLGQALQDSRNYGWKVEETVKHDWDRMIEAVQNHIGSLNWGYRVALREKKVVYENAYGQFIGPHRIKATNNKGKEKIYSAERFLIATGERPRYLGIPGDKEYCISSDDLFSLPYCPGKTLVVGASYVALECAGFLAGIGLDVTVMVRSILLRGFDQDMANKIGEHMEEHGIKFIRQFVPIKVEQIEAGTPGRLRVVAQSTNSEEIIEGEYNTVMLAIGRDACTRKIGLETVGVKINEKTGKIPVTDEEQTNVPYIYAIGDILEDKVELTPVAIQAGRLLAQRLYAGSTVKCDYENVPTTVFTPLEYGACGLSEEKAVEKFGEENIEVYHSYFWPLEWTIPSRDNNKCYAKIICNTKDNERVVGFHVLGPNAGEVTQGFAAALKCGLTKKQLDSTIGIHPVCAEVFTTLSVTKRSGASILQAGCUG
The experiment in a line: Binding affinity to TXRD1 in human NCI-H522 cells at 10 uM incubated for 1 hr by Biotin-TAMRA pull down based western blot analysis. Format: cell-based. Summed up: (§3)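 Probe or control given to cells for 1 h at 37 °C, two 10 cm dishes per treatment. Lysates precleared with streptavidin, then clicked to biotin-TAMRA azide (20 min RT plus 10 min 37 °C). Proteins precipitated, captured overnight on streptavidin beads and washed with RIPA/PBS. Bead eluates separated on 12.5% SDS-PAGE and immunoblotted, with milk blocking, primary antibody overnight at 4 °C, HRP secondary and ECL.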
(In western blotting, separated proteins are transferred to a membrane and probed.)

The nature of data set [15]: Selectivity ratio of IC50 for human HCT-116 cells to IC50 for human NCI-H522 cells by methylene blue staining based analysis. Type of data set: functional.
For data set [16], the system named is NCI-H522. The experiment in a line: Induction of lipid peroxidation in human NCI-H522 cells assessed as increase in C11-BODIPY oxidation at 5 uM incubated for 6 hrs by flow cytometry relative to control. Type of data set: functional. An outline of the steps:
(§4)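 NCI-H522 cells at ~70% density, plated overnight, treated with compound or DMSO together with C11-BODIPY 581/591 (1 μM) for 3 h or 6 h. Cells then PBS-washed, trypsinised, resuspended in PBS with 2% FBS and read by flow cytometry, preferably 20*10³ cells. Oxidation compared with DMSO treatment.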

The test system of data set [17] is NCI-H522. The experiment in a line: Cytotoxicity against human NCI-H522 cells assessed as time required to cause 50% irreversible cell death treated with compound followed by washing for every 30 mins for 6 hrs by methylene blue staining based analysis. Format: functional. Summed up:
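NCI-H522 cells, 5*10³/well (n=3), plated overnight, then treated with compound or DMSO. Wells washed immediately after treatment and then at 30-min intervals up to 6 h; last wells not washed. Methylene blue in 50% ethanol fix/stain 30 min RT, dye dissolved in 0.1N HCl, A668. Each point taken as % survival of matching DMSO-treated cells.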

In data set [18] the test system is NCI-H522. Briefly: Cytotoxicity against human NCI-H522 cells assessed as reduction in cell survival at 4.5 uM incubated for 3 days in presence of ferroptosis inhibitor, liproxstatin-1 by methylene blue staining based analysis. Type of data set: functional. The conditions noted are these: time 3.0 day. An outline of the steps:
as §2

The subject of data set [19] is NCI-H522. Briefly: Induction of lipid peroxidation in human NCI-H522 cells assessed as increase in C11-BODIPY oxidation at 30 uM incubated for 6 hrs by flow cytometry. Type of data set: functional, cell-based. Summed up: as §1
In data set [20] the target is T1, Phospholipid hydroperoxide glutathione peroxidase GPX4 (Homo sapiens). Briefly: Binding affinity to GPX4 in human NCI-H522 cells at 10 uM incubated for 1 hr by Biotin-TAMRA pull down based mass spectrometry. Format: cell-based. An outline of the steps: (§5)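 Cells ~70% density, five 10 cm dishes per treatment, exposed to alkyne probe or control for 1 h at 37 °C, then lysed (NP-40/Tris). Lysate precleared on streptavidin beads 2 h at 4 °C, then CuAAC with biotin-TAMRA azide, THPTA, CuSO4 and ascorbate for 30 min at RT. Proteins MeOH/CHCl3 precipitated, enriched overnight on streptavidin, checked by in-gel fluorescence. Reduced/alkylated, trypsin-digested, nano LC-MS/MS. Filtered at 1% FDR, ≥2 unique peptides.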

For data set [21], the system named is NCI-H522. Briefly: Induction of lipid peroxidation in human NCI-H522 cells assessed as increase in C11-BODIPY oxidation at 10 uM incubated for 6 hrs by flow cytometry. Format: functional, cell-based. An outline of the steps:
as §1

The target in data set [22] is T3, Glutathione S-transferase omega-1 (Homo sapiens) (UniProt P78417).
T3 sequence (whole entry): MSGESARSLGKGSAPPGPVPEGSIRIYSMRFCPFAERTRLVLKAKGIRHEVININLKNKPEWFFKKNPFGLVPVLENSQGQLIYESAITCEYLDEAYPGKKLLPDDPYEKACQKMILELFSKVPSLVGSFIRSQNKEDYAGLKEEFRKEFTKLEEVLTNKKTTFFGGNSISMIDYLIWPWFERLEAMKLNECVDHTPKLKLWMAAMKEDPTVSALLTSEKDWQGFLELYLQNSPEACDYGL
Briefly: Binding affinity to GSTO1 in human NCI-H522 cells at 10 uM incubated for 1 hr by Biotin-TAMRA pull down based mass spectrometry. Format: cell-based. Summed up:
as §5

For data set [23], the target named is T1, Phospholipid hydroperoxide glutathione peroxidase GPX4 (Homo sapiens). The experiment in a line: Binding affinity to GPX4 in human NCI-H522 cells at 10 uM incubated for 1 hr by Biotin-TAMRA pull down based western blot analysis. Type of data set: cell-based. An outline of the steps: as §3
Data set [24] has as its target T3, Glutathione S-transferase omega-1 (Homo sapiens). Briefly: Binding affinity to GSTO1 in human NCI-H522 cells at 10 uM incubated for 1 hr by Biotin-TAMRA pull down based western blot analysis. Format: cell-based. Summed up:
as §3

In data set [25] the target is T2, Thioredoxin reductase 1, cytoplasmic (Homo sapiens). Briefly: Binding affinity to TXRD1 in human NCI-H522 cells at 10 uM incubated for 1 hr by Biotin-TAMRA pull down based mass spectrometry. Format: cell-based. An outline of the steps:
as §5

The subject of data set [26] is NCI-H522. Briefly: Induction of lipid peroxidation in human NCI-H522 cells assessed as increase in C11-BODIPY oxidation at 10 uM incubated for 3 hrs by flow cytometry. Format: functional, cell-based. An outline of the steps:
as §4

Molecules are shown by their SMILES. The source made the active and inactive calls. No cut-off for these calls is given here.

Broadly, the IC50 is the concentration that gives 50% inhibition.

As to `C#Cc1nc(C(=O)N2CCN(C(c3ccc(Cl)cc3)c3ccc(Cl)cc3)CC2)cs1`, the half-maximal inhibitory concentration (IC50) in [1] is > 1 µM; in [2], 17 nM; in data set [5], 7.89 µM; in [7], 19 nM; in data set [8] it was 84 nM; in data set [9], 21 nM. The figures for the IC50 in data set [10] and in [11] were 242 nM and 367 nM, respectively. Further, the deltaT in data set [3] came to 7 °C. Besides, the result in data set [4] was Active. The “Ratio IC50” value in data set [6] is recorded as 464.353. In addition, the IC50 at 3 days in data set [12] amounted to 22 nM; in [13], 10 nM.
As for `C#CCNC(=O)c1csc(C#Cc2ccccc2)n1`, the values for the 50% inhibitory concentration (IC50) in [1] and in data set [2] were > 40 µM and > 40000 nM, respectively. Also, the result in data set [14] was Active.
As for `C#Cc1nc2ccccc2s1`, the 50% inhibitory concentration (IC50) came to 19.6 µM in data set [1] and 860 nM in [2]. Also, in [15], the “Ratio IC50” value was 22.8. Further, in [16], the “fold change (FC)” value is recorded as >5. In addition, the IT50 in data set [17] is 1.7 h.
For the molecule `C=Cc1nc2ccccc2n1C`, the half-maximal inhibitory concentration (IC50) in data set [1] is 9.5 µM; in data set [2], 2340 nM. In addition, the “Ratio IC50” value in [15] came to 4.05. In data set [18], the result was Active.
For the molecule `C#Cc1nc(-c2ccccc2)cs1`, the concentration for half-maximal inhibition (IC50) in data set [1] is > 40 µM; in data set [2], 5650 nM. For the same molecule, the “Ratio IC50” value in data set [15] was >7.07. Moreover, the result in data set [19] was Active.
As for `C#CCNC(=O)c1csc(C#C)n1`, the result in [20], in [21], in data set [22], in data set [23], in data set [24] and in [25] was Active. For the same molecule, the figures for the half-inhibitory concentration (IC50) in data set [1] and in data set [2] were 19.2 µM and 2100 nM, respectively.
Consider `C#Cc1nc2ccccc2[se]1`, for which the half-inhibitory concentration (IC50) in data set [1] was found to be 25 µM; in data set [2], 2170 nM. The “Ratio IC50” value in data set [15] amounted to 11.5. Besides, in data set [26], the result was Active.
